# High-throughput results (PubChem)
# A selection: hits, their analogues and other compounds. The true share with any hit is near 1.5%.
# Rin1 Abl inh: blocks binding of human Rin1 to Abl | P00519+Q13671 | TR-FRET Rin1/Abl binding, biochemical | inhibition, % at 7.35 µM | hit rate 0.4% among 360,000 | AID 588664; in the data active means inhibition above about 5%, passing the limit was not always enough
# PKA-R1A activ: PKA-R1A complex activation. PKA-R1A dissociation, Cy5-IP20 fluorescence polarization; scaled: DMSO 0%, 113 µM cGMP 100%. hit rate 0.083% among 340,000. activation, % at 11.4 µM;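 active means percent activation above the mean of all tested compounds plus 3 SD, cut at about 19% in these data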;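 further: higher means more PKAc released from R1A so a rise in polarization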
# H9c2 protect: protects H9c2 cardiomyocytes from peroxide injury; protection from H2O2 cell death, % at 20 µM; AID 588492; H2O2 injury protection, ATPLite, 2 h; hit rate 0.63% among 360,000;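 active means compounds giving at least 50% protection of heart cells from peroxide-induced death in the single-dose screen, raw or plate-pattern-corrected value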;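 further: 0% = DMSO wells with peroxide and 100% = DMSO wells without peroxide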
# PKA-R2B activ: activates the human PKA-R2B holoenzyme complex; PKA-R2B holoenzyme dissociation, Cy5-IP20 fluorescence polarization; R2B truncated from residue 108, S112A mutant; 0% DMSO only, 100% 113 µM cGMP; activation, % at 11.4 µM; hit rate 0.079% among 340,000; AID 504700;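 active means activation above a cutoff set at the mean over all compounds plus 3 SD, cut at about 18% in these data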;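 further: higher means more holoenzyme dissociation and a rise in polarization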
# Target sequence (P31323 whole entry, looked up, other chains not shown, the tested form may be a part): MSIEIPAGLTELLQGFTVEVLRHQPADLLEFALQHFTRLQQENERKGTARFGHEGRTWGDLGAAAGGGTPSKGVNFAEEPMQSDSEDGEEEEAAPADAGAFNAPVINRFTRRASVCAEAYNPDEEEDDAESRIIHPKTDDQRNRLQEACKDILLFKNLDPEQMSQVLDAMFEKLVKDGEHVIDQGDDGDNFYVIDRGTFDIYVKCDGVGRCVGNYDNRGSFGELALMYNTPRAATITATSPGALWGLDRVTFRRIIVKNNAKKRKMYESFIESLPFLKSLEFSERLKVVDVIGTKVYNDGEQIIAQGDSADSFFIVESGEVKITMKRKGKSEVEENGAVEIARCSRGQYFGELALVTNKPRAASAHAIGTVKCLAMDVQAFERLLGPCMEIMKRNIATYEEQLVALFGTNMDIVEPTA
# Tb MetRS inh: Trypanosoma brucei MetRS inhibition | AID 624268 | inhibition, % at 11.9 µM | purified T. brucei MetRS, ATP depletion, Kinase-Glo luminescence | hit rate 0.4% among 360,000;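 active means inhibition above a per-plate cutoff of the control wells' mean inhibition plus 3 SD, cut at about 5.5% in these data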;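 further: 0% = DMSO wells median and 100% = median of wells with control inhibitor compound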
#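 Dosing: 11.9 µM compound single dose, 0.9% DMSO; Assay system: purified T. brucei MetRS enzyme; Measured by: Kinase-Glo luciferase luminescence reporting remaining unconsumed ATP; Schedule: 15 min plus 2 h at 25 °C.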
# TbMetRS confirm: confirmation of Trypanosoma brucei MetRS inhibitors. shares compounds with Tb MetRS inh. T. brucei MetRS enzyme, luminescence (ATP depletion). inhibition, % at 11.9 µM. hit rate 93% among 1,400. AID 624412; in the data active means inhibition above about 7%
# Jurkat tox: kills Jurkat cells in T. brucei MetRS counterscreen. shares compounds with Tb MetRS inh. Jurkat cells viability, ATP luminescence. inhibition, % at 8.3 µM. hit rate 12% among 1,400. AID 624413; in the data active means inhibition above about 15%;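 further: 0% = vehicle and 100% = reference inhibitor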
# TbMetRS FP orth: inhibits T. brucei methionyl tRNA synthetase in orthogonal FP test | inhibition, % at 11.9 µM | AID 651607 | shares compounds with Tb MetRS inh | hit rate 44% among 1,400 | purified T. brucei MetRS, fluorescence polarization; in the data active means inhibition above about 17%;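 further: 0% = vehicle wells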
# * = called active by the depositor; . = no result shown.
SMILES,Rin1 Abl inh,PKA-R1A activ,H9c2 protect,PKA-R2B activ,Tb MetRS inh,TbMetRS confirm,Jurkat tox,TbMetRS FP orth
Cc1nc(NCCC(C)C)c2nnn(Cc3ccccc3)c2n1,5,-9,0,7,7.3*,2,2,9
O=C(Nc1ccccc1)Nc1ccc(S(=O)(=O)N2CCCCC2)cc1,-3,-7,-17,7,7.8*,15*,7,23*
C=CCOC(=O)C1=C(C)NC(=O)NC1c1cc2c(cc1Br)OCO2 (stereo unspecified),-3,-1,3,-5,0,.,.,.
COc1ccc(O)c(CN2CCC(n3nccc3NC(=O)C3CCCC3)CC2)c1,1,0,-3,-6,0,.,.,.
O=c1cc(CSc2ccc(Cl)cc2)[nH]c2[nH]n(-c3ccccc3)c(=O)c12,2,-2,1,-10,8.5*,26*,17*,7
COc1ccc(O)c(/C=N/NC(=O)CCC(=O)Nc2ccc(F)cc2)c1,-3,0,27,-14,-1,.,.,.
Cc1noc(NS(=O)(=O)c2ccc(NC(=O)CCCOc3ccc(Cl)cc3Cl)cc2)c1C,-1,-12,-2,0,7.6*,14*,3,13
Cc1ccc(NC(=O)CN(C)C(=O)COC(=O)c2ccc(Cl)cc2O)cc1,4,-8,-5,-5,6.8*,64*,2,39*
O=c1c(Cc2ccc(Cl)cc2Cl)c(O)ccn1CCCN1CCOCC1,3,2,-1,-5,32*,51*,-3,20*
O=C(Nc1ccc(F)cc1)C1CC(=O)n2c(nc3ccccc32)N1 (stereo unspecified),1,-12,2,-1,18*,34*,1,12
O=c1c2c(nc3nc(NCc4cccc5ccccc45)[nH]n13)CCC2,0,-4,8,4,0,.,.,.
O=C1C[C@@H]2c3c(cccc3CN1Cc1ccc(Br)cc1)C[C@@H](O)[C@H]2O,-2,3,-5,14,0,.,.,.
COC(=O)c1nnn(CC(=O)NC(=O)Nc2ccccc2)c1C(=O)OC,-1,2,0,-11,6.2*,15*,-7,3
Oc1ccc(CN2CCCCC2)c2cccnc12,2,-5,15,-18,-1,.,.,.
Cc1cc(Cl)ccc1OCCCC(=O)NCCc1nnc2ccccn12,-1,-8,-2,-6,7.2*,14*,-4,5
NC(=O)c1cnccc1C=Cc1ccccc1,-5,-9,-2,-15,0,.,.,.
O=C(COC(=O)c1ccc(Cl)c(S(=O)(=O)N2CCCCC2)c1)NCC1CCCO1 (stereo unspecified),5,-2,4,-8,-1,.,.,.
O=C(c1cc(=O)[nH]c2ccccc12)N1CC=C(c2ccccc2)CC1,1,3,-9,-14,0,.,.,.
COCc1nnc(NC(C)=O)s1,-1,5,14,-6,-1,.,.,.
Cc1nn(C)cc1CN(C)C(=O)CCc1nnc(CCC2CCCCC2)o1,-3,-11,-8,-9,0,.,.,.
O=C(CN1CCN(S(=O)(=O)N2CCOCC2)CC1)Nc1ccc(Cl)c(Cl)c1,1,-1,-1,7,12*,33*,-3,12
Clc1ccc(OCCCn2ccnc2)c(Br)c1,4,1,-8,-6,13*,22*,5,13
Nc1nc2ccccc2n1CCOc1ccc(Br)cc1,2,-4,-4,-8,37*,51*,19*,34*
CCCN(c1ccccc1C(=O)O)S(=O)(=O)c1ccc2c(c1)n(C)c(=O)n2C,-2,-5,3,-12,3,.,.,.
CCCCCCCCCC1NC(C(=O)O)Cc2c1[nH]c1ccccc21 (stereo unspecified),5,4,4,-9,70*,93*,-6,74*
SMILES,Rin1 Abl inh,PKA-R1A activ,H9c2 protect,PKA-R2B activ,Tb MetRS inh,TbMetRS confirm,Jurkat tox,TbMetRS FP orth
O=C(NCc1nc2ccccc2[nH]1)C1=C[C@@H](c2ccc(C(F)(F)F)cc2)C[C@@H](OCCCCO)O1,2,-2,-2,-8,32*,68*,9,35*
O=C(CNc1cc(S(=O)(=O)N2CCOCC2)ccc1NCC1CCCO1)Nc1cccc(F)c1 (stereo unspecified),0,3,0,-11,14*,9.1*,-2,5
COCC(=O)N1C[C@H](C)[C@H](OC)CN(C)C(=O)c2cc(NC(=O)Nc3cccc(F)c3)ccc2OC[C@@H]1C,.,.,.,.,34*,43*,-3,18*
C[C@H](CO)N1C[C@H](C)[C@@H](CN(C)C(=O)Nc2ccccc2)Oc2ccc(NC(=O)Nc3ccccc3)cc2C1=O,-5,7,-2,-2,3,.,.,.
O=C(Nc1cc(C(F)(F)F)cc(C(F)(F)F)c1)[C@H]1O[C@@H](n2ccc(=O)[nH]c2=O)[C@H](O)[C@@H]1O,2,.,5,.,0,.,.,.
CN(C)CCNC(=O)C(=O)Nc1cc2c3c(c1)CCN3C(=O)CC2,2,-5,8,3,0,.,.,.
COc1ccc2[nH]cc(C(=O)CN3CCN(C(=O)c4ccco4)CC3)c2c1,-3,-10,4,-7,6.4*,4,-5,-4
COc1ccc(-n2c(O)c(/C=N/NS(=O)(=O)c3ccc(C)cc3)c3ccccc3c2=O)cc1OC,4,-6,-6,12,0,.,.,.
CCCCOCCCNC(=O)C[C@@H]1C[C@@]2(C(=O)OC)CC(C)(C)CC=C2N(CCc2ccc(OC)c(OC)c2)C1=O,.,.,.,.,0,.,.,.
COc1ccc(NC(=O)Nc2c(SC)nsc2SC)cc1,2,3,4,6,0,.,.,.
O=C(Nc1ccc(C(=O)O)cc1)/C(=C\C=C\c1ccccc1)NC(=O)c1cccc(Br)c1,-1,6,6,2,12*,20*,2,23*
COc1cc(/C=C(/C#N)c2nc3ccccc3[nH]2)ccc1OCC(=O)Nc1ccccc1C,-3,2,15,0,0,.,.,.
CCN(CC)C(=O)c1ccc(Oc2ccc([N+](=O)[O-])cc2Cl)cc1,0,8,-12,6,5.9*,13*,8,11
CC(=O)Nc1ccc(-c2ccnc3c2CC(C(=O)NCc2ccccc2)O3)cc1 (stereo unspecified),-4,.,-4,.,0,.,.,.
Cc1[nH]c2ccccc2c1C(=O)CSc1nccc(=O)[nH]1,-1,-4,-7,-15,0,.,.,.
COc1ccc(-c2nnc(SC(C(=O)c3c[nH]c4ccccc34)c3ccccc3)n2N)cc1OC (stereo unspecified),2,-3,10,-2,16*,28*,3,18*
OCC[C@@H]1C[C@@H](O)[C@H](O)[C@@]2(OCCc3ccccc32)O1,3,-3,-1,2,0,.,.,.
O=C(CN1C(=O)NC2(CCCC2)C1=O)OCCOc1ccc(Br)cc1,-4,-7,1,-11,0,.,.,.
